Measured values reported in PubChem BioAssay AID504338 (NMMLSC, 2011).
Calls of active or inactive are those of the source.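 The calls were made as follows: active = GFP response vs DMSO above 150% with enough events counted; inconclusive = fewer than 70 events counted for a yeast strain; inactive = the rest.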

Assay: yeast TOR reporter LAP4-GFP retest – cell-based, third cherry pick, flow cytometry, confirmation (AID 504338);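 also: ratio to plate DMSO wells so 100% equals DMSO level rather than 0%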
Conditions: S. cerevisiae LAP4-GFP strain, 3 h, at 10 µM, hits give high values
Procedure, shortened: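 material = yeast LAP4-GFP strain | medium = synthetic complete growth medium for yeast | doses = 10 µM, one concentration | schedule = compound exposure for 3 h at 30 °C | signal = flow cytometric GFP fluorescence | read-out basis = percent of mean DMSO-control median fluorescence | control set = rapamycin 400 ng/mL as positive control, DMSO wells as reference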

GFP response vs DMSO, active:
CC1=CN2C(=N)/C(=C/c3ccc([N+](=O)[O-])o3)C(=O)N=C2S1 3330%
Oc1c(I)cc(Cl)c2cccnc12 192%
Oc1c(Br)cc(Br)c2cccnc12 257%

GFP response vs DMSO, inactive:
Cn1c(NCCCO)nc2c(c1=O)C1(CCCCC1)Cc1ccccc1-2 104%
O=C(N/N=C/c1ccccc1)c1cccc2ccccc12 103%
O=C(Nc1nc(-c2ccccn2)cs1)c1ccccc1-n1cnnn1 94.4%
C=CCNc1nc(N)c([N+](=O)[O-])c(Nc2ccccc2OC)n1 100%
Cn1c(NCCO)nc2c(c1=O)C1(CCCCC1)Cc1ccccc1-2 104%
C/C(=C\C(=O)c1ccccc1)Nc1ccc(O)cc1 101%
C[n+]1cccc2c(Br)ccc([O-])c21 104%
Cc1ccc2c(Cl)cc(Cl)c(OCC(=O)O)c2n1 100%
COc1ccc(Nc2nc(NN)nc(C)c2[N+](=O)[O-])cc1 100%
COc1cc(OC)cc(C(=O)Nc2ccc(-c3nc4ccccc4o3)cc2)c1 106%
O=C(O)c1ccc(C=NNC(=O)c2cccc3ccccc23)cc1 104%
CNc1nc(N)c([N+](=O)[O-])c(Nc2ccccc2OC)n1 111%
C=CCNc1ncnc2ccccc12 103%
O=C(/C=C/Nc1cccc(O)c1)c1ccccc1 111%
COc1ccccc1OCc1cc(C(=O)N2CCN(C)C(c3ccccc3)C2)no1 (centres undefined) 106%
Cc1cccc(N/C=C/C(=O)c2ccc(Cl)cc2)c1 110%
CCC(=O)Nn1cnc2c(c1=O)C1(CCCCC1)Cc1ccccc1-2 101%
COCCNc1nc(N)c([N+](=O)[O-])c(Nc2ccc(F)cc2)n1 106%
Nc1c(O)ccc2c1C(=O)c1ccccc1C2=O 101%
C/C(=N\NC(=O)c1cccc2ccccc12)c1cccnc1 104%
Nc1ncnc(Nc2cc(Cl)cc(Cl)c2)c1[N+](=O)[O-] 101%
C/C(=C\C(=O)c1ccc(C)cc1)Nc1cccc(O)c1 106%
CCC(C)Nc1nc(N)c([N+](=O)[O-])c(Nc2cc(OC)ccc2OC)n1 (centres undefined) 101%
COc1ccc(N/C=C/C(=O)c2ccc(Cl)cc2)cc1 110%
COCCCNc1nc(N)c([N+](=O)[O-])c(Nc2cc(OC)ccc2OC)n1 103%
COc1cccc2c(O)cc(=O)n(C)c12 104%
NC(=O)c1ccnc2c(O)cccc12 101%
C=CCNc1nc(N)c([N+](=O)[O-])c(Nc2cccc(Cl)c2)n1 104%
Nc1ccc(O)c2c1C(=O)c1ccccc1C2=O 98.6%
CC(=O)C(CC(=O)N1CCCC1)C(=O)Nc1ccc(Cl)cc1 (centres undefined) 108%
COc1cccc2c(=O)c(C(=O)O)c[nH]c12 110%
CSc1ccccc1OCc1cc(C(=O)N2CCN(C)C(c3ccccc3)C2)no1 (centres undefined) 107%
COc1cccc(OCc2cc(C(=O)N3CCN(C)C(c4ccccc4)C3)no2)c1 (centres undefined) 106%
Cc1nc(Nc2ccc(Br)cc2Br)c([N+](=O)[O-])c(=O)[nH]1 106%
Oc1ccc(Cl)c2cccnc12 110%
CC(C)Nc1ncnc2ccc(Br)cc12 106%
